{"source": "paper PMC9728588", "about": "(Chemical Science, 2022)", "key": {"red blood cells": {"system": "red blood cells", "assay": "Hemolysis assay", "assay_type": "cell-based, mouse", "details": "2% (v/v) RBC in PBS, 37 °C, 1 h; absorbance 540 nm; water / PBS controls", "procedure,_shortened": "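Red cells were exposed to the test peptide across a concentration range, and separately to peptide–quantum dot co-assemblies (peptide fixed at 1 mg mL−1, QD level varied). Supernatants were scanned by UV-vis spectroscopy to derive hemolysis rates. Means ± s.d., n = 3; one-way ANOVA with Tukey post hoc test.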"}, "CD47": {"target": "CD47 (Homo sapiens, UniProt Q08722)", "sequence (Q08722 19-323, species assumed)": "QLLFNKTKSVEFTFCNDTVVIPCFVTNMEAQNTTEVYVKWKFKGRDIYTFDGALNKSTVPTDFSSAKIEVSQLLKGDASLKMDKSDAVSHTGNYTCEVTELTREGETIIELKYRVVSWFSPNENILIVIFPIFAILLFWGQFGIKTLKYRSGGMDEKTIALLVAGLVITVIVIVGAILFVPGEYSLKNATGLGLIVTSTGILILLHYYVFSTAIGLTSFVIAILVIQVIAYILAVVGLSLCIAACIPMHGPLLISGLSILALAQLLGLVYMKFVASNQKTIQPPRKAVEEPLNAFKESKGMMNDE", "assay": "SPRi analysis of the binding between RT and CD47"}}, "note": "Ends that are not written are not given here."}
{"sequence": "HFEYWEERHKKLVFF [RT]", "values": [{"measurement": "hemolytic effect", "setting": "red blood cells", "value": "almost no hemolytic effect"}, {"measurement": "Kd", "setting": "CD47", "value": 0.318, "unit": "µM"}]}
